The target of assay [1] is T1, Adenosine receptor A1 (Homo sapiens, UniProt P30542).
T1 sequence (P30542 whole entry): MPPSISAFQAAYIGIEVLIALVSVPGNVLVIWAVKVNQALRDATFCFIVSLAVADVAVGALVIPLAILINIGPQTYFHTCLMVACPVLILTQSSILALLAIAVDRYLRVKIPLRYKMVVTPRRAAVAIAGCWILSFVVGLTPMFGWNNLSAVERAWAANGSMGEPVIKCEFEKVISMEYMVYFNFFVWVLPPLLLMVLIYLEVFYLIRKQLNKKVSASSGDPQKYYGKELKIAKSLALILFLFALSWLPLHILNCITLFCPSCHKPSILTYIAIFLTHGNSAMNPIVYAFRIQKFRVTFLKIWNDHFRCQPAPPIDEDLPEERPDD
As to the kind of experiment: Displacement of [3H]CCPA from human adenosine receptor A1 expressed in CHO cell membranes incubated for 90 mins by radioligand competition assay. More on the design: species or system Cell membrane. A general note: Displacement assays read how much labelled ligand stays bound in the presence of the test substance.

For assay [2], the target named is T2, Adenosine receptor A1 (Rattus norvegicus, UniProt P25099).
T2 sequence (P25099 whole entry): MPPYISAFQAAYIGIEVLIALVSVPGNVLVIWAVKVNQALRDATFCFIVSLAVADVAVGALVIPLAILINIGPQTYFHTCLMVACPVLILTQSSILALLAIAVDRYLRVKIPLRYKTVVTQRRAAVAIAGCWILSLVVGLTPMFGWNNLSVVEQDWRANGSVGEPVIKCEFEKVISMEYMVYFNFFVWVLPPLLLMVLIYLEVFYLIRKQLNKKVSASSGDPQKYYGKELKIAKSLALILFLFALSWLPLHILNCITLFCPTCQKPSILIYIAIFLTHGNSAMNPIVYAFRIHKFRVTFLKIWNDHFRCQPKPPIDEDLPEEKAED
As to the kind of experiment: Displacement of [3H]DPCPX from rat brain cortical membrane A1AR in presence of 100 uM of GTP by scintillation counting analysis. Format: cell membranes, Cortex, Cell membrane.

For assay [3], the target named is T3, Adenosine receptor A2b (Rattus norvegicus) (UniProt P29276).
T3 sequence (whole entry): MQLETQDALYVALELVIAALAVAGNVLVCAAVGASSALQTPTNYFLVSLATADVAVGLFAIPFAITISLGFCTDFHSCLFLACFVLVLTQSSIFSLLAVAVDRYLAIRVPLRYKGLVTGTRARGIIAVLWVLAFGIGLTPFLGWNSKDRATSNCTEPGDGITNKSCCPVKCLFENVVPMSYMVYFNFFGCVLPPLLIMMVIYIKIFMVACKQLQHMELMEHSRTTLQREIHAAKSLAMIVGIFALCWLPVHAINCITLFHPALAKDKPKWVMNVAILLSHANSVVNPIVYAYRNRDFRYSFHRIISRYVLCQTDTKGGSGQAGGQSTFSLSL
The experiment in a line: Displacement of [3H]PSB-603 from rat adenosine receptor A2B expressed in CHO cell membranes at 0.1 uM incubated for 75 mins by radioligand competition assay relative to control. The conditions noted are these: Cell membrane. The method, boiled down: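 CHO membranes expressing human or rat A2B, [3H]PSB-603 0.3 nM. Nonspecific binding defined by 10 µM DPCPX. Preincubated 20 min with adenosine deaminase, then 75 min at rt in Tris-HCl pH 7.4 with 2.5% DMSO. Filters washed with ice-cold 50 mM Tris-HCl containing 0.1% BSA; scintillation counting.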

Assay [4] concerns the target T4, Adenosine receptor A3 (Rattus norvegicus) (UniProt P28647).
T4 sequence (whole entry): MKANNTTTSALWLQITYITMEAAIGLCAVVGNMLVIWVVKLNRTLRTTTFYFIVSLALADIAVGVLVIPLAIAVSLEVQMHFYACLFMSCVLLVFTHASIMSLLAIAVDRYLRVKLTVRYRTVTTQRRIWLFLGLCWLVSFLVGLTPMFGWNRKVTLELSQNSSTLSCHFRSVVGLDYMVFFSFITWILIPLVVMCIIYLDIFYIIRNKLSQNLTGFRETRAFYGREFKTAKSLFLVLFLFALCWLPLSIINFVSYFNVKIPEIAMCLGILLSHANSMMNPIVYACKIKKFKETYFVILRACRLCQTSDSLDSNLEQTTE
The experiment in a line: Displacement of [3H]NECA from rat adenosine receptor A3 expressed in CHO cell membranes at 0.1 uM incubated for 60 mins by radioligand competition assay relative to control. The conditions noted are these: Cell membrane. The method, boiled down:
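CHO membranes expressing rat A3, [3H]NECA 10 nM. Nonspecific binding defined by 100 µM R-PIA. Preincubated 20 min with adenosine deaminase, then 60 min at rt in 50 mM Tris-HCl pH 7.4 with 2.5% DMSO. GF/B filtration, scintillation counting.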

A further assay addresses T5, Adenosine receptor A2b (Homo sapiens, UniProt P29275).
T5 sequence (P29275 whole entry): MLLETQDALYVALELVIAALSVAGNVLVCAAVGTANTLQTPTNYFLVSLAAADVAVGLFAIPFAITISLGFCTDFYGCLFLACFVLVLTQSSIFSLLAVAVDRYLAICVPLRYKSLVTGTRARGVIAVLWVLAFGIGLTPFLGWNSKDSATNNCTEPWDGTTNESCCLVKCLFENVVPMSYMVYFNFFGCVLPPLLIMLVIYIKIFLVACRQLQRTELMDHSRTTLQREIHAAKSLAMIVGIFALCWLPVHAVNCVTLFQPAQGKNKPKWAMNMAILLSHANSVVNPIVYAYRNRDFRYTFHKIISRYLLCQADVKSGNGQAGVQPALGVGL
As to the kind of experiment: Displacement of [3H]PSB-603 from human adenosine receptor A2B expressed in CHO cell membranes incubated for 75 mins by radioligand competition assay. More on the design: species or system Cell membrane.

Assay [5] concerns the target Adenosine receptor A2a (Rattus norvegicus, UniProt P30543). As to the kind of experiment: Displacement of [3H]MSX2 from adenosine receptor A2A in rat brain striatum membranes incubated for 30 mins by radioligand competition assay. In kind it is cell membranes, Cell membrane.
Assay [6] has as its target T6, Adenosine receptor A2a (Homo sapiens, UniProt P29274). The experiment in a line: Displacement of [3H]MSX2 from human adenosine receptor A2A expressed in HEK293 cell membranes incubated for 30 mins by radioligand competition assay. On the set-up: species or system Cell membrane.
Assay [7] deals with T6, Adenosine receptor A2a. As to the kind of experiment: Displacement of [3H]MSX2 from human adenosine receptor A2A expressed in HEK293 cell membranes at 0.1 uM incubated for 30 mins by radioligand competition assay relative to control. The settings on record: Cell membrane, in the assay text read “at 1 uM” for “at 0.1 uM”. The method, boiled down: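 A2A binding, [3H]MSX-2 1.0 nM. Membranes: rat brain striatum, or HEK293 cells expressing human A2A. Adenosine deaminase preincubation 20 min, then 30 min at rt in 50 mM Tris-HCl pH 7.4 with 2.5% DMSO. Nonspecific binding defined by 50 µM NECA. GF/B filtration, scintillation counting. Single-concentration percent inhibition, ≥3 experiments in duplicate or triplicate.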

We go through one compound from ChEMBL document CHEMBL4680130, “Substituted 4-phenylthiazoles: Development of potent and selective A, A and dual A/A adenosine receptor antagonists” (Eur J Med Chem, 2020).

pIC50, pKi: −log10 of the molar value. A value given as a limit tells only on which side of the number the result lay.

T6 sequence (P29274 whole entry): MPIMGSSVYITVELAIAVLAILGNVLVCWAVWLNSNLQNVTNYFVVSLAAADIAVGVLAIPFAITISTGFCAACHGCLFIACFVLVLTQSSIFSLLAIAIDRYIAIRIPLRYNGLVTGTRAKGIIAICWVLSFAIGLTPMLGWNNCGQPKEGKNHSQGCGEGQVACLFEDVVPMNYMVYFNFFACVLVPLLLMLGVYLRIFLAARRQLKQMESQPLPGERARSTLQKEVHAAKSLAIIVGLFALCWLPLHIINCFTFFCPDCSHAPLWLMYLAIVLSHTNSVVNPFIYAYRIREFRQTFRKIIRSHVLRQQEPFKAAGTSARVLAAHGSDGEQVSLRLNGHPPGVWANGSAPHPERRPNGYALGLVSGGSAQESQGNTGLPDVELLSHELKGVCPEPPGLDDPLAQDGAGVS
Sequence of Adenosine receptor A2a (Rattus norvegicus, UniProt P30543) (P30543 whole entry): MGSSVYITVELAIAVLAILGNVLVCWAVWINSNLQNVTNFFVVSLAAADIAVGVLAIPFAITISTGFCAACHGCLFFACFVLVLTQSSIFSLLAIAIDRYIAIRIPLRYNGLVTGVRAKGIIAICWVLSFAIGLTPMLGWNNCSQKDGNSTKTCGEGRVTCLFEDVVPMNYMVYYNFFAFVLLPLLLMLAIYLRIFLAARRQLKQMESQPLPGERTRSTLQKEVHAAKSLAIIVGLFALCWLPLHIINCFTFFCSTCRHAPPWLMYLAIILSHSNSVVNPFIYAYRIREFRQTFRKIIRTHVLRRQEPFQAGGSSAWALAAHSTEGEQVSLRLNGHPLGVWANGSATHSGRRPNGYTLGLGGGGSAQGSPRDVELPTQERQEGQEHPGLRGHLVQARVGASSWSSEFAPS

A word on the pKi: it is the negative decadic logarithm of the Ki, by convention in mol/L. In general, pIC50 refers to −log10 of the IC50, conventionally taken in molar units. In general, inhibition refers to the drop in the measured response relative to a control, in per cent. Turning to `COc1ccc(C(=O)Nc2nc(-c3ccccc3)c(C(=O)c3ccc(C)cc3)s2)cc1`, the pKi at Adenosine receptor A1 [1] was 8.01; at Adenosine receptor A2b, less than 7.00; on Adenosine receptor A2a [5], less than 6.00; on Adenosine receptor A2a [6] it was less than 6.00. On Adenosine receptor A1 [2], the pIC50 is 10.12. The inhibition in assay [3] is 7%; in assay [4] it was 13%; on Adenosine receptor A2a [7], 28%.
